Experimental data pooled from the literature.
Protocols differ between the studies behind these lines.
Target: Cytochrome P450 2D6 (CYP2D6, Homo sapiens, UniProt P10635)
Effect on: enzyme activity
Action: inhibitor

| SMILES | technique | species | matrix | time | pH | measurement | value |
| --- | --- | --- | --- | --- | --- | --- | --- |
| CC1=CC(=O)C(C(C)C)=CC1=O | fluorescence |  |  |  | pH 7.4 | IC50 | 282 µM |
| CCc1cc(/C(C)=N/OCc2ccc(C3CCCCC3)c(C(F)(F)F)c2)ccc1CN1CC(C(=O)O)C1 |  | human | liver microsomes | 20 min |  | IC50 | > 1.1 µM |
| Cc1cc([C@H]2C[C@H]3[C@@H](CF)SC(N)=N[C@@]3(c3ccc(F)cc3F)CO2)on1 |  | human | liver microsomes |  | pH 7.4 | IC50 | > 30 µM |
| CCOC(=O)C1CCN(C(=O)c2ccc(N(CC)Cc3cnc4nc(N)nc(N)c4n3)cc2)CC1 | luciferase |  |  |  |  | IC50 | 51.3 µM |
| Cc1ccc2nc(-c3ccccc3)c(CNc3ccc(F)cc3)n2c1 |  |  |  |  |  | IC50 | 2.3 µM |
| NS(=O)(=O)NCCNc1nonc1C(=NO)Nc1ccc(F)c(Br)c1 | fluorescence |  |  |  |  | IC50 | > 10 µM |
| COc1ccc2c(Cc3ccccc3F)c3n(c(=O)c2c1OC)CCc1cc2c(cc1-3)OCO2 |  |  |  |  |  | IC50 | > 10 µM |
| Nc1nc(N)c2nc(CNc3ccc(C(=O)NCCc4ccccc4)cc3)cnc2n1 | luciferase |  |  |  |  | IC50 | 10.5 µM |
| Cc1cc2c(F)c(Oc3ncnn4cc(OC[C@@H](C)O)c(C)c34)ccc2[nH]1 | fluorescence |  |  | 15 min |  | IC50 | 34.7 µM |
| Cc1cc(C)c2c(c1)[C@@H](N(Cc1cc(C(F)(F)F)cc(C(F)(F)F)c1)c1nnn(C)n1)CCCN2C[C@H]1CC[C@H](C(=O)O)CC1 |  | human | liver microsomes |  | pH 7.4 | Ki | 2.1 µM |
| C[C@@H](c1ccc2nccn2c1)n1nnc2ncc(-c3cnn(C)c3)nc21 |  | human | liver microsomes |  | pH 7.4 | IC50 | 24 µM |
| COc1ccn2c(Nc3ccccc3F)c(-c3ccncn3)nc2c1 |  |  |  |  |  | IC50 | 2.3 µM |
